Structures are written as SMILES.

Data set [1] has as its target T1, Steroid 17-alpha-hydroxylase/17,20 lyase (Homo sapiens, UniProt P05093).
T1 sequence (P05093 whole entry): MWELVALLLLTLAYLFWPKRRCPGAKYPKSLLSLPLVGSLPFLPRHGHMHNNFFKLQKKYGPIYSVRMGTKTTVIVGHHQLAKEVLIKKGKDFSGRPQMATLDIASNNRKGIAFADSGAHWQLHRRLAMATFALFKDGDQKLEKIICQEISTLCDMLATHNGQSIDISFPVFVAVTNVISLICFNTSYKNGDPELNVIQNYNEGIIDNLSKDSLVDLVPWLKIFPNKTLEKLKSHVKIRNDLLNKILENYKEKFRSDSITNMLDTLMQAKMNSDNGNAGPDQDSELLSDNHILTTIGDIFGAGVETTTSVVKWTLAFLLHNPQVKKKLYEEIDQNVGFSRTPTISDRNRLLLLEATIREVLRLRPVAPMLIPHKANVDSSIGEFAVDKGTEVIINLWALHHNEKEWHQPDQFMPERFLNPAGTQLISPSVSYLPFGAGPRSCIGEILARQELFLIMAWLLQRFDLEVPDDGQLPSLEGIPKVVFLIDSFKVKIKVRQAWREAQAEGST
Put plainly: Inhibition of C-myc/DDK tagged human CYP17A1 expressed in HEK293T cells assessed as reduction in formation of 17-OHP at 10 uM incubated for 30 mins by LC-MS/MS analysis. In kind it is cell-based. The conditions noted are these: 0.5 h. In outline:
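CYP17A1 activity measured as 17α-hydroxyprogesterone formation in 50 mM Tris pH 7.4, 5 mM MgCl2. Incubation 30 min at 37 °C, quenched with 20% trichloroacetic acid; product quantified by LC-MS/MS. Mean ± SD, n = 2.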

Data set [2] can be described thus: Antiproliferative activity against human LNCaP-AR cells assessed as reduction in cell viability incubated for 6 days by CCK8 assay. The data set is classed as functional, cell-based. The conditions noted are these: 144 h. An outline of the steps: (§1)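 Cells seeded (2×10^4 per well for VCaP, 1–3×10^3 for the others) and compound added after 24 h as a 9-point, 3-fold serial dilution. Exposure 6 days, then CCK-8 for 1–4 h and absorbance at 450 nm. IC50 from curve fit, mean of at least two independent experiments run in duplicate.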

For a further data set, the system named is L02. Put plainly: Antiproliferative activity against human L02 cells assessed as reduction in cell viability incubated for 6 days by CCK8 assay. In kind it is cell-based. The conditions noted are these: L02, 144 h. In outline: as §1
For orientation: Tetrazolium assays rely on reduction of a dye to a coloured formazan, in cell work by metabolically active cells.

Data set [3] in a line: Toxicity in BALB/c nude mouse xenografted with human VCaP cells assessed as weight loss at 30 mg/kg, po qd administered for 40 days relative to control. The data set is classed as organism-based. The conditions noted are these: in vivo, 960 h. (A xenograft is tissue or cells of one species grown in another, often human tumour cells in immunodeficient mice.)
The subject of a further data set is PC-3. Put plainly: Antiproliferative activity against human PC3 cells assessed as reduction in cell viability incubated for 6 days by CCK8 assay. The conditions noted are these: PC-3, 144 h. In kind it is functional, cell-based. In outline:
as §1

In a further data set the test system is CWR22R. Put plainly: Antiproliferative activity against human 22Rv1 cells assessed as reduction in cell viability incubated for 6 days by CCK8 assay. In kind it is functional, cell-based. The conditions noted are these: 22Rv1, 144 h. In outline: as §1
The test system of a further data set is VCaP. Put plainly: Antitumor activity against human VCaP cells xenografted in BALB/c nude mouse assessed as inhibition of tumor growth at 30 mg/kg, po qd administered for 40 days relative to control. In kind it is functional. In outline: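 Male BALB/c nude mice, 5 weeks old, s.c. 1 × 10^7 VCaP cells in DMEM/Matrigel (1:1). Castrated under Nembutal at 150–200 mm3 and randomized (n = 8–10). Once tumors regrew to 200–350 mm3, oral 30 mg/kg qd for 40 days. TGI = [1 − (T − T0)/(C − C0)] × 100 from mean tumor volumes on first and last treatment days.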

With `C[C@]12CC[C@H](O)CC1=CC[C@@H]1[C@@H]2CC[C@]2(C)C(n3cnc4ccccc43)=CC[C@@H]12` [GALETERONE], in data set [1], the inhibition at 10 µM worked out at 50%.

Consider `CNC(=O)c1ccc(N2C(=S)N(c3ccc(C#N)c(C(F)(F)F)c3)C(=O)C2(C)C)cc1F` [ENZALUTAMIDE], for which the IC50 in data set [2] is 0.19 µM; in the data set on L02, 17.1 µM; in the data set on PC-3, > 30 µM; with CWR22R, > 30 µM. Also, in data set [3], the Activity entry is “Non-Toxic”. In addition, the TGI in the data set with VCaP was determined as 43%.

Turning to `C[C@]12CC[C@H](O)CC1=CC[C@@H]1[C@@H]2CC[C@]2(C)C(c3cccnc3)=CC[C@@H]12` [ABIRATERONE], the inhibition at 10 µM in data set [1] came out at 100%.

One may read the inhibition as the share of the control response that was lost under treatment. The IC50 is the concentration needed to halve the response being measured. What is called TGI is the reduction of tumour growth relative to the control group.

The values are drawn from ChEMBL document CHEMBL4346686, “Discovery and biological evaluation of novel androgen receptor antagonist for castration-resistant prostate cancer” (Eur J Med Chem, 2019).
